Assays:
[1] = Half life period in human plasma using phosphate buffer (0.08 M); format: ADME, cell-free
[2] = Half life period in phosphate buffer (0.08 M); format: ADME
How it was run: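 Prodrug was incubated in 0.08 M phosphate buffer pH 7.4 at 37 °C with shaking, mostly at 3–9 mM (0.8 or 0.3 mM for some). Incubation was stopped with 2.0 M acetate pH 5.0 plus EtOH. Parent compound was quantified by silica TLC (UV 254 nm or NBP stain) and densitometry against a zero-time control. kobs came from the ln(% remaining) versus time slope; t1/2 = 0.693/kobs.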

P388/CPA [3] = assay: In vivo antitumor activity against P388/CPA leukemia (resistant) in mice measured by increase in life span after 200 mg/kg compound administration; format: functional; details: Mus musculus
How it was run: (§1)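 CD2F1 mice (24–26 g) were implanted ip with 10^6 P388/0 or P388/CPA leukemia cells on day 0. A single ip dose (100, 200 or 400 mg/kg) in saline or saline–Tween 80 was given on day 1; vehicle controls were included. Five mice were used per dose. Survival was followed for 33 days against untreated controls and reported as % increase in life span and number of long-term survivors.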

P388/CPA [4] = assay: In vivo antitumor activity against P388/CPA leukemia (resistant) in mice measured by increase in life span after 400 mg/kg compound administration; format: functional; details: Mus musculus; how it was run: as §1
P388/CPA [5] = assay: In vivo antitumor activity against P388/CPA leukemia in mice (resistant) measured by increase in life span after 100 mg/kg compound administration; format: functional; details: Mus musculus; how it was run: as §1
P388 [6] = assay: In vivo antitumor activity against P388/0 (wild) leukemia in mice measured by increase in life span after 100 mg/kg compound administration; format: functional; details: Mus musculus; how it was run: as §1
P388 [7] = assay: In vivo antitumor activity against P388/0 (wild) leukemia in mice measured by increase in life span after 200 mg/kg compound administration; format: functional; details: Mus musculus; how it was run: as §1
P388 [8] = assay: In vivo antitumor activity against P388/0 (wild) leukemia in mice measured by increase in life span after 400 mg/kg compound administration; format: functional; details: Mus musculus; how it was run: as §1
V79 = assay: In vitro cytotoxicity against V-79 chinese hamster lung fibroblasts (3 hr drug exposure time) by clonogenic assay; format: functional, cell-based; details: Cricetulus griseus, V79, 3 h
How it was run: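 Subcloned V-79 cells in MEM with 10% heat-inactivated FBS were used. 500 log-phase cells per dish were seeded and left 12–15 h. Cells were exposed to drug or solvent for 3 h at 37 °C, rinsed with HBSS, and grown 5–6 days. Colonies were fixed with EtOH, stained with crystal violet and counted against solvent control. IC50 (50% loss of clonogenic survival) came from the semilog concentration–survival plot; three experiments.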

[9] = In vivo antitumor activity against P388/0 (wild) leukemia in mice measured by increase in life span after 400 mg/kg compound administration; Toxic; format: toxicity, organism-based; design: dose 400 mg/kg; details: mouse; how it was run: as §1
[10] = In vivo antitumor activity against P388/CPA leukemia (resistant) in mice measured by increase in life span after 400 mg/kg compound administration; Toxic; format: toxicity, organism-based; design: dose 400 mg/kg; details: mouse; how it was run: as §1
P388 [11] = assay: Number of long-term (33-day) survival P388/0 (wild) leukemia mice (5) after 400 mg/kg compound administration; format: functional, Mus musculus; how it was run: as §1
[12] = Half life period in phosphate buffer (0.2 M); format: ADME
[13] = In vivo antitumor activity against P388/0 (wild) leukemia in mice measured by increase in life span after 200 mg/kg compound administration; Toxic; format: toxicity, organism-based; design: dose 200 mg/kg; details: mouse; how it was run: as §1

Row | SMILES | half-life [1] | half-life [2] | ILS at 200 mg/kg (P388/CPA [3]) | ILS at 400 mg/kg (P388/CPA [4]) | ILS at 100 mg/kg (P388/CPA [5]) | ILS at 100 mg/kg (P388 [6]) | ILS at 200 mg/kg (P388 [7]) | ILS at 400 mg/kg (P388 [8]) | IC50 (V79) | ILS [9] | ILS [10] | Number (P388 [11]) | half-life [12] | ILS [13]
1 | Cc1ccc(S(=O)(=O)CCOP(N)(=O)N(CCCl)CCCl)cc1 (stereo not given) | 4.8 h | 12.8 h | 28% | 44% | 28% | 20% | 50% | 90% | 11.5 µM |  |  |  |  | 
2 | O=[N+]([O-])c1ccc(S(=O)(=O)CCOP(=O)(N(CCCl)CCCl)N(CCCl)CCCl)cc1 | 0.37 h | 0.69 h | 68% |  | 84% | 100% | 120% |  | 1.8 µM | Toxic | Toxic |  |  | 
3 | Cc1ccc(SCCO)cc1 |  |  |  |  |  |  |  |  | 69.1 µM |  |  |  |  | 
4 | CS(=O)(=O)CCOP(=O)(N(CCCl)CCCl)N(CCCl)CCCl | 1.6 h | 7.2 h | 28% | 60% | 12% | 10% | 10% | 30% | 24.1 µM |  |  |  |  | 
5 | CSCCOP(=O)(N(CCCl)CCCl)N(CCCl)CCCl |  |  |  |  |  |  |  |  | 69.1 µM |  |  |  |  | 
6 | Cc1ccc(SCCOP(N)(=O)N(CCCl)CCCl)cc1 (stereo not given) |  |  |  |  |  |  |  |  | 69.1 µM |  |  |  |  | 
7 | CS(=O)(=O)CCOP(=O)(NCCCl)NCCCl | 2.2 h | 6.4 h | 84% | 108% | 20% | 33% | 52% | 100% | 68 µM |  |  | 1 |  | 
8 | CS(=O)(=O)CC(OP(=O)(N(CCCl)CCCl)N(CCCl)CCCl)c1ccccc1 (stereo not given) | 1 h | 1.8 h | 20% | 60% | 4% | 10% | 20% | 20% | 15.2 µM |  |  |  |  | 
9 | O=[N+]([O-])c1ccc(S(=O)(=O)CCOP(=O)(NCCCl)NCCCl)cc1 | < 0.01 h | 0.08 h | 92% |  | 60% | 71% | 138% |  | 2.1 µM | Toxic | Toxic |  |  | 
10 | O=P(NCCCl)(NCCCl)OCCS(=O)(=O)c1ccccc1 | 2.6 h | 6.4 h | 28% | 60% | 20% | 33% | 33% | 33% | 13.9 µM |  |  |  |  | 
11 | O=[N+]([O-])c1ccc(SCCO)cc1 |  |  |  |  |  |  |  |  | 69.1 µM |  |  |  |  | 
12 | CS(=O)(=O)CCOc1ccc([N+](=O)[O-])c([N+](=O)[O-])c1 |  |  |  |  |  |  |  |  | 69.1 µM |  |  |  |  | 
13 | CSCCO |  |  |  |  |  |  |  |  | 69.1 µM |  |  |  |  | 
14 | CSCC(OP(=O)(N(CCCl)CCCl)N(CCCl)CCCl)c1ccccc1 (stereo not given) |  |  |  |  |  |  |  |  | 69.1 µM |  |  |  |  | 
15 | Cc1ccc(S(=O)(=O)CCOP(=O)(NCCCl)NCCCl)cc1 | 4.4 h | 12.1 h | 12% | 36% | 4% | 23% | 14% | 23% | 9.5 µM |  |  |  |  | 
16 | CSCCOc1ccc([N+](=O)[O-])c([N+](=O)[O-])c1 |  |  |  |  |  |  |  |  | 69.1 µM |  |  |  |  | 
17 | O=P(O)(NCCCl)NCCCl [PALIFOSFAMIDE] |  |  |  |  |  | 92% |  |  | 60.9 µM |  |  |  | 1 h | Toxic

From ChEMBL document CHEMBL1148371, “Sulfonyl-containing aldophosphamide analogues as novel anticancer prodrugs targeted against cyclophosphamide-resistant tumor cell lines” (J Med Chem, 2004)
